# Data from ChEMBL document CHEMBL3785064, “Cylindrofridins A-C, Linear Cylindrocyclophane-Related Alkylresorcinols from the Cyanobacterium Cylindrospermum stagnale” (J Nat Prod, 2016).
# Tests used:
# [1] = system: Staphylococcus aureus; assay: Antibacterial activity against methicillin-resistant Staphylococcus aureus isolate 1 B690208 after 24 hrs; assay type: functional; conditions: isolate 1 B690208, 24 h
# How it was run: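 MIC determined against MRSA; vancomycin and fusidic acid served as positive controls.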
# [2] = system: Streptococcus pneumoniae; assay: Antibacterial activity against Streptococcus pneumoniae ATCC 49619 after 24 hrs; assay type: functional; conditions: ATCC 49619, 24 h
# [3] = system: Escherichia coli; assay: Antibacterial activity against Escherichia coli isolate 13 V676803 after 24 hrs; assay type: functional; conditions: isolate 13 V676803, 24 h
# [4] = system: Klebsiella pneumoniae; assay: Antibacterial activity against Klebsiella pneumoniae isolate 18 B224106 after 24 hrs; assay type: functional; conditions: isolate 18 B224106, 24 h
# [5] = system: Pseudomonas aeruginosa; assay: Antibacterial activity against Pseudomonas aeruginosa isolate 22 V143708 after 24 hrs; assay type: functional; conditions: isolate 22 V143708, 24 h
# [6] = system: HaCaT; assay: Cytotoxicity against human HaCaT cells by Cell titre-blue assay; assay type: cell-based
# How it was run: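 Nontumorigenic human keratinocyte HaCaT cells were tested with mitoxantrone as the positive control, and results are reported as IC50 in μM.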
smiles,measurement,setting,value
CCCCC(Cl)CCCC[C@H](C)[C@@H](OC(C)=O)c1cc(O)c([C@@H](CCCC)CCCC[C@H](C)[C@@H](OC(C)=O)c2cc(O)cc(O)c2)c(O)c1 (some centres undefined),MIC,[1],> 71 µM
same,MIC,[2],> 71 µM
same,MIC,[3],> 71 µM
same,MIC,[4],> 71 µM
same,MIC,[5],> 71 µM
same,IC50,[6],25 µM
CCCCC(Cl)CCCC[C@H](C)[C@@H](O)c1cc(O)c([C@@H](CCCC)CCCC[C@H](C)[C@@H](OC(C)=O)c2cc(O)cc(O)c2)c(O)c1 (some centres undefined),MIC,[1],> 75 µM
same,MIC,[2],> 75 µM
same,MIC,[3],> 75 µM
same,MIC,[4],> 75 µM
same,MIC,[5],> 75 µM
same,IC50,[6],25 µM
CCCCC(Cl)CCCC[C@H](C)[C@@H](OC(C)=O)c1cc(O)cc(O)c1 (some centres undefined),MIC,[1],8.6 µM
same,MIC,[2],17 µM
same,MIC,[3],> 135 µM
same,MIC,[4],> 135 µM
same,MIC,[5],> 135 µM
same,IC50,[6],100 µM
CCCC[C@H]1CCCC[C@H](C)[C@@H](O)c2cc(O)c(c(O)c2)[C@@H](CCCC)CCCC[C@H](C)[C@@H](OC(C)=O)c2cc(O)c1c(O)c2,MIC,[1],0.1 µM
same,MIC,[2],0.3 µM
same,MIC,[3],> 80 µM
same,MIC,[4],> 80 µM
same,MIC,[5],> 80 µM
same,IC50,[6],2.9 µM
CCCC[C@H]1CCCC[C@H](C)[C@@H](OC(C)=O)c2cc(O)c(c(O)c2)[C@@H](CCCC)CCCC[C@H](C)[C@@H](OC(C)=O)c2cc(O)c1c(O)c2,MIC,[1],0.9 µM
same,MIC,[2],2.4 µM
same,MIC,[3],> 75 µM
same,MIC,[4],> 75 µM
same,MIC,[5],> 75 µM
same,IC50,[6],11 µM
CN[C@@H](CC(C)C)C(=O)N[C@H]1C(=O)N[C@@H](CC(N)=O)C(=O)N[C@H]2C(=O)N[C@H]3C(=O)N[C@H](C(=O)N[C@@H](C(=O)O)c4cc(O)cc(O)c4-c4cc3ccc4O)[C@H](O)c3ccc(c(Cl)c3)Oc3cc2cc(c3O[C@H]2O[C@@H](CO)[C@H](O)[C@@H](O)[C@@H]2O[C@@H]2C[C@@](C)(N)[C@@H](O)[C@@H](C)O2)Oc2ccc(cc2Cl)[C@H]1O,MIC,[2],3.8 µM
CCCC[C@H]1CCCC[C@H](C)[C@@H](O)c2cc(O)c(c(O)c2)[C@@H](CCCC)CCCC[C@H](C)[C@@H](O)c2cc(O)c1c(O)c2 [CYLINDROCYCLOPHANE A],MIC,[1],0.1 µM
same,MIC,[2],0.3 µM
same,MIC,[3],> 85 µM
same,MIC,[4],> 85 µM
same,MIC,[5],> 85 µM
same,IC50,[6],5 µM
CC(=O)O[C@H]1C[C@@]2(C)[C@@H](C[C@@H](O)[C@H]3[C@@]4(C)CC[C@@H](O)[C@@H](C)[C@@H]4CC[C@@]32C)/C1=C(\CCC=C(C)C)C(=O)O [FUSIDIC ACID],MIC,[1],1.4 µM
O=C1c2c(O)ccc(O)c2C(=O)c2c(NCCNCCO)ccc(NCCNCCO)c21 [MITOXANTRONE],IC50,[6],3.9 µM
